Consider 14 compounds from ChEMBL document CHEMBL2016564, “Conformationally restricted novel pyrazole derivatives: synthesis of 1,8-disubstituted 5,5-dimethyl-4,5-dihydro-1H-benzo[g]indazoles as a new class of PDE4 inhibitors” (Bioorg Med Chem Lett, 2012).

The term inhibition denotes the percentage by which the read-out fell short of the control. In general, IC50 refers to the concentration needed to halve the response being measured.

Test [1] addresses T1, 3',5'-cyclic-AMP phosphodiesterase 4B (Homo sapiens, UniProt Q07343). As to the kind of experiment: Inhibition of recombinant His-tagged PDE4B expressed in Sf9 cells using cAMP as substrate at 30 uM preincubated for 15 mins prior substrate addition measured after 1 hr by […]. The method in brief:
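In-house purified PDE4B (10 ng) was preincubated 15 min with compound or DMSO vehicle, followed by 1 h with cAMP substrate. After stop solution, detection reagent was applied for 10 min in the dark and luminescence (RLU) was read. % inhibition was taken against vehicle-control RLU and reported as the average with SD.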

Test [2] addresses 3',5'-cyclic-AMP phosphodiesterase 4D (Homo sapiens) (UniProt Q08499). In words: Inhibition of PDE4D using cAMP as substrate at 30 uM preincubated for 15 mins prior substrate addition measured after 1 hr by […]. The method in brief:
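Commercially sourced PDE4D (0.5 ng) was preincubated 15 min with compound or DMSO vehicle, then incubated 1 h with cAMP substrate. The reaction was halted with stop solution, and detection reagent was added for 10 min in the dark. Luminescence (RLU) was read, and % inhibition = (vehicle RLU − inhibitor RLU)/vehicle RLU × 100.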

The target of test [3] is T1, 3',5'-cyclic-AMP phosphodiesterase 4B.

Structures are written as SMILES.

3',5'-cyclic-AMP phosphodiesterase 4D (Homo sapiens), sequence (Q08499 whole entry): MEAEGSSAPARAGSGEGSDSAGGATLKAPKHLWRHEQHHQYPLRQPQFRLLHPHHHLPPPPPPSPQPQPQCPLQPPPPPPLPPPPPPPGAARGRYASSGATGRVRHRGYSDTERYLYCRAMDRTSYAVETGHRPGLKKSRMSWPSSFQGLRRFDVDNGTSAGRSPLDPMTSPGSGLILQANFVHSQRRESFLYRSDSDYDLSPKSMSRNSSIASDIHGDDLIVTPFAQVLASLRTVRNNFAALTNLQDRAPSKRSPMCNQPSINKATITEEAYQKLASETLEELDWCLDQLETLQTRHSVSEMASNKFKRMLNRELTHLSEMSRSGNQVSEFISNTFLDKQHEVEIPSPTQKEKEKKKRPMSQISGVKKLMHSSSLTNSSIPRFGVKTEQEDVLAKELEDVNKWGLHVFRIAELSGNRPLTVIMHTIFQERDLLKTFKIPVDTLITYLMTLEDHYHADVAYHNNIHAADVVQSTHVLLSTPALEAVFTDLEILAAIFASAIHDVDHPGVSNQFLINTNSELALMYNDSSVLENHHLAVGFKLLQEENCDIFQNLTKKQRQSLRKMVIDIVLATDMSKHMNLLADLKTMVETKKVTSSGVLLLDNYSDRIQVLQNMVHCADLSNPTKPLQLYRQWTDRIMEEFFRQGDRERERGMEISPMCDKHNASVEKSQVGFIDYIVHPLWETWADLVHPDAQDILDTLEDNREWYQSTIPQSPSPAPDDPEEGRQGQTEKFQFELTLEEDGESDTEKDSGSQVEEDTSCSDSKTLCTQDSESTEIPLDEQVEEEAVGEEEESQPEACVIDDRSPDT
T1 sequence (Q07343 whole entry): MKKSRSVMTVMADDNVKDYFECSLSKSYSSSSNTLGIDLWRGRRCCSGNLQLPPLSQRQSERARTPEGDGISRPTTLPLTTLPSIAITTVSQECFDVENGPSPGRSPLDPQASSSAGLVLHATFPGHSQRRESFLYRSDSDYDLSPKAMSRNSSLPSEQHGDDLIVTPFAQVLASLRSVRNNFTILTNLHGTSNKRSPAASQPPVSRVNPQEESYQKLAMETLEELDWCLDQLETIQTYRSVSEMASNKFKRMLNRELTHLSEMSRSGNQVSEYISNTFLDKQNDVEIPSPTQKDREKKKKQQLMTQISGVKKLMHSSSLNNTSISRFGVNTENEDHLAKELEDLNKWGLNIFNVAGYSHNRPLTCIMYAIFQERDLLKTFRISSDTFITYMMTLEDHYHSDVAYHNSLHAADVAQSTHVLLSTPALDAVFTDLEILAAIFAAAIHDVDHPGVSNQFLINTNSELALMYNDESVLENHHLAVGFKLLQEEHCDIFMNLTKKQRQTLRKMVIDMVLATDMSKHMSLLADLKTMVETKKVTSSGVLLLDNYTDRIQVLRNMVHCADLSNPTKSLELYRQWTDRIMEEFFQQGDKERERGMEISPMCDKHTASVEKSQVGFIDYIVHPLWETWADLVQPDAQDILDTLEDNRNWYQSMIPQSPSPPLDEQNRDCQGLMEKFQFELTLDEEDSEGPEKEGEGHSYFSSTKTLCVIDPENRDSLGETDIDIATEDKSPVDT

Consider `CC1(C)Cc2cnn(-c3ccc(Cl)cc3)c2-c2cc(Br)ccc21`, for which, in test [1], the inhibition worked out at 68.1%. As for `CC(C)n1ncc2c1-c1cc(Br)ccc1C(C)(C)C2`, in test [1], the inhibition worked out at 56.8%. Same read-out and setting: the result for `CC1(C)Cc2cnn(-c3ccc(F)cc3)c2-c2cc([N+](=O)[O-])ccc21` reads 66.8%. As for `Cc1ccc(-n2ncc3c2-c2cc(Br)ccc2C(C)(C)C3)cc1`, the inhibition in test [1] was 64.9%. Regarding `CC1(C)Cc2cnn(-c3ccccc3)c2-c2cc([N+](=O)[O-])ccc21`, the values for the inhibition in test [2] and in test [1] were 55.8% and 72.1%, respectively. For `CC1(C)Cc2cnn(-c3ccc(C(F)(F)F)cc3)c2-c2cc(Br)ccc21`, the inhibition in test [1] stood at 42.2%.

For `CC1(C)Cc2cnn(C(C)(C)C)c2-c2cc(Br)ccc21`, the inhibition in test [2] was 41.7%; in test [1], 71.4%.

As for `Cc1cccc(-n2ncc3c2-c2cc([N+](=O)[O-])ccc2C(C)(C)C3)c1C`, the inhibition in test [2] amounted to 54.9%; in test [1], 72.7%. For the compound `CC1(C)Cc2cnn(-c3ccc(F)cc3)c2-c2cc(NS(C)(=O)=O)ccc21`, in test [1], the inhibition was determined as 75.1%. On to `CC1(C)Cc2cnn(-c3ccc(F)cc3)c2-c2cc(NS(=O)(=O)c3ccccc3)ccc21`, for which the inhibition in test [1] came out at 75.6%. Same read-out and setting: the result for `CC1(C)Cc2cnn(-c3ccc(Br)cc3)c2-c2cc(Br)ccc21` reads 60.3%.

`CC1(C)Cc2cnn(-c3ccccc3)c2-c2cc(Br)ccc21` registered an IC50 in test [3] of 4.57 µM. Also, the figures for the inhibition in test [2] and in test [1] were 50% and 76.2%, respectively. For `CC1(C)Cc2cnn(-c3ccc(F)cc3)c2-c2cc(Br)ccc21`, the inhibition in test [2] is 65.4%; in test [1], 72.2%.

As to `Cc1ccc(-n2ncc3c2-c2cc([N+](=O)[O-])ccc2C(C)(C)C3)cc1`, the inhibition in test [1] turned out to be 68.2%.
